Results taken from PMC9933477 (ACS Omega, 2023).
In brackets after ≈: the same amount, converted by molar mass.

Experiments:
[1] = Aqueous solubility measurement; assay type: physicochemical; details: PBS pH 7.4, pH 7.4, aqueous buffer, kinetic from dmso stock
RORγt = molecular target: T1, RORγt (Homo sapiens, UniProt P51449); experiment: Cofactor peptide recruitment assay; assay type: biochemical
T1 sequence (P51449 251-518): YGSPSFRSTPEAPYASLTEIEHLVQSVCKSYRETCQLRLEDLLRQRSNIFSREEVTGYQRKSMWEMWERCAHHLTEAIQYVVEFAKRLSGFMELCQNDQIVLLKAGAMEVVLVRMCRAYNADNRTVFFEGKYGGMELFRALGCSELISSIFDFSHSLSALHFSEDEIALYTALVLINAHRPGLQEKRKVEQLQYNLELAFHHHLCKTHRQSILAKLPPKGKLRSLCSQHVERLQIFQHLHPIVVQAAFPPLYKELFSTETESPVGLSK
In short: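 Cell-free AlphaScreen measuring test compound interference with RORγt binding to SRC-1 coactivator peptide. […] Vehicle (DMSO) wells are set as 100% control and wells lacking protein as 0% control.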

GPBAR1 = molecular target: T2, GPBAR1 (Homo sapiens, UniProt Q8TDU6); experiment: Luciferase reporter assay; assay type: cell-based
T2 sequence (Q8TDU6 1-330): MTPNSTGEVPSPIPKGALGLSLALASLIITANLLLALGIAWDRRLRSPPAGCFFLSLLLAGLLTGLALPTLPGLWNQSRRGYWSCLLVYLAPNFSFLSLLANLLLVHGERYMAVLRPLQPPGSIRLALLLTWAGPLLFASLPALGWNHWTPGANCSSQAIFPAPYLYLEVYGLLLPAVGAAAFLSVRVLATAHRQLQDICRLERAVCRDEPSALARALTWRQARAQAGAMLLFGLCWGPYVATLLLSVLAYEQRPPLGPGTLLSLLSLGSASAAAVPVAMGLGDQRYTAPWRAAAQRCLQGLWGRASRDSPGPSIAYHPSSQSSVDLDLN
In short: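 HEK-293T cells transfected with GPBAR1 carry a cAMP-responsive element (CRE) luciferase reporter. Single-point efficacy at 10 μM is scored against TLCA (10 μM) as 100%, as the mean of two experiments ± SD. EC50 comes from concentration-dependent CREB activation in the same transfected cells.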

U937 cells = U937 cells activated with LPS plus TNFα, RT-PCR of proinflammatory genes; assay type: cell-based, human; details: 1 μM, 24 h, compared to cells exposed only to LPS plus TNFα
TNBS-induced colitis = experiment: Mouse model of TNBS-induced colitis; assay type: in vivo; details: 10, 20 or 30 mg/kg/day by gavage
In short: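 C57 male mice given TNBS to induce colitis, then vehicle or test compound at 10, 20 or 30 mg/kg/day by gavage, day 0 to day 4. Read-outs: body-weight change, CDAI, colon length, colon weight/length ratio, H&E of colon sections. Colon mRNA by RT-PCR normalised to Gapdh, Tbp and Actb. Mean ± SEM of 5–10 mice/group; p<0.05 vs TNBS or untreated.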

[2] = Metabolic stability in human liver microsomes; assay type: in vitro ADME; details: pH 7.4

Row | solubility at 24 h [1] [µM] | IC50 (RORγt) [µM] | EC50 (GPBAR1) [µM] | SMILES | further results
1 | 10 (≈ 4.62 µg/mL) | – | – | C[C@H](CCCOc1ccc(C#N)cc1)[C@H]1CC[C@H]2[C@@H]3CC=C4C[C@@H](O)CC[C@]4(C)[C@H]3CC[C@]12C [Compound 5] | –
2 | – | 1.19 | 0.22 | C[C@H](CCCOc1ccc(C(=O)O)cc1)[C@H]1CC[C@H]2[C@@H]3CC=C4C[C@@H](O)CC[C@]4(C)[C@H]3CC[C@]12C [Compound 3] | Reduction in the expression of all measured genes (IL-1β, TNFα, IL-6, CD11c) (U937 cells): 30–50%
3 | 15 (≈ 6.96 µg/mL) | – | – | C[C@H](CCCOc1ccc(C#N)cc1)[C@H]1CC[C@H]2[C@@H]3CC[C@@H]4C[C@H](O)CC[C@]4(C)[C@H]3CC[C@]12C [Compound 17] | –
4 | – | 0.107 | 5.9 | C[C@H](CCCOc1cccc(CO)c1)[C@H]1CC[C@H]2[C@@H]3CC=C4C[C@@H](O)CC[C@]4(C)[C@H]3CC[C@]12C [Compound 7] | Damage to the colon (macroscopic analysis and H&E histology) (TNBS-induced colitis; day 0 to day 4): decreased the damage to the colon; Severity of colitis (percentage of body weight, CDAI) (TNBS-induced colitis; day 0 to day 4): relieved by 7 in a dose-dependent manner; Colon expression of IL-10 (TNBS-induced colitis; RT-PCR of colon): strong increase; Colon expression of Rorc, IL-17A, and F (TNBS-induced colitis; RT-PCR of colon): decreased the expression; microsomal CLint at 1 µM [2]: 7 µL/min/mg
